Assay results as given in ChEMBL document CHEMBL3098043, “New insights into molecular recognition of 1,1-bisphosphonic acids by farnesyl diphosphate synthase” (Bioorg Med Chem, 2014).
pEC50, pIC50: −log10 of the molar value.

Test system: Trypanosoma cruzi
Test: Antimicrobial activity against Trypanosoma cruzi amastigotes
Format: functional
Settings: read-out: ED50 (the source's name)
Summary of the method: (§1)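 Vero cells were gamma-irradiated (2,000 Rads), seeded at 3.4×10^4/well in RPMI with 10% FBS, and incubated overnight at 35 °C, 7% CO2. […] Compounds were given in serial dilutions (1.56–25 μM), each in quadruplicate, with benznidazole (0.39–6.25 μM) as reference. Fluorescence was read on day 3 post-infection, and IC50 was obtained by non-linear regression.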

Row | pEC50 | SMILES
1 | 6.08 | CCCCCCNCC(P(=O)(O)O)P(=O)(O)O

Test system: not listed separately
Test: Cytotoxicity against hTerT cells
Format: cell-based
Settings: human
Summary of the method: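 Toxicity toward hTerT host cells was judged by visual inspection during the tachyzoite growth assay. Cells were in DMEM-HG with 1% FBS at 37 °C, 5% CO2.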

Row | SMILES | Activity
2 | CCCCCCCNCC(O)(P(=O)(O)O)P(=O)(O)O | Non-toxic
3 | CCCCCNCC(O)(P(=O)(O)O)P(=O)(O)O | Non-toxic
4 | CCCCCCNCC(O)(P(=O)(O)O)P(=O)(O)O | Non-toxic
5 | CCCCCCCCNCC(O)(P(=O)(O)O)P(=O)(O)O | Non-toxic
6 | CCCCCCCCCCNCC(O)(P(=O)(O)O)P(=O)(O)O | Non-toxic

Test system: Toxoplasma gondii
Test: Antimicrobial activity against Toxoplasma gondii tachyzoites expressing red fluorescence protein infected in hTerT cells at 10 uM measured daily by fluorescence assay
Format: functional
Settings: not given

Row | SMILES | inhibition at 10 µM
7 | CCCCCCCCCCNCC(O)(P(=O)(O)O)P(=O)(O)O | 14.9%

Test system: Toxoplasma gondii
Test: Antimicrobial activity against Toxoplasma gondii tachyzoites expressing red fluorescence protein infected in hTerT cells measured daily by fluorescence assay
Format: functional
Settings: read-out: ED50 (the source's name)
Summary of the method: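 Tachyzoites expressing red fluorescent protein, maintained in hTerT cells in DMEM-HG with 1% FBS, 2 mM glutamine, 1 mM pyruvate, 37 °C, 5% CO2. Confluent hTerT monolayers infected with 10^4 filtered, needle-passed tachyzoites/well. Drugs serially diluted in the same medium. Fluorescence read daily from the bottom (ex 510, em 540 nm).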

Row | SMILES | pEC50
8 | CCCCCCCNCC(O)(P(=O)(O)O)P(=O)(O)O | ≤ 5.00
9 | CCCCCNCC(O)(P(=O)(O)O)P(=O)(O)O | < 5.00
10 | CCCCCCNCC(O)(P(=O)(O)O)P(=O)(O)O | 5.33
11 | CCCCCCCCNCC(O)(P(=O)(O)O)P(=O)(O)O | 5.70
12 | O=P(O)(O)C(O)(Cc1cccnc1)P(=O)(O)O [RISEDRONIC ACID] | 5.62

Test system: Vero
Test: Cytotoxicity against african green monkey Vero cells at 25 uM
Format: cell-based
Settings: chlorocebus sabaeus
Summary of the method: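 Host-cell toxicity toward irradiated, T. cruzi-infected Vero cells was judged by visual inspection during the amastigote assay. Drugs went up to 25 μM in RPMI with 10% FBS at 35 °C, 7% CO2, over 3 days.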

Row | SMILES | Activity
13 | CCCCCCCNCC(O)(P(=O)(O)O)P(=O)(O)O | Non-toxic
14 | CCCCCNCC(O)(P(=O)(O)O)P(=O)(O)O | Non-toxic
15 | CCCCCCNCC(O)(P(=O)(O)O)P(=O)(O)O | Non-toxic
16 | CCCCCCCCNCC(O)(P(=O)(O)O)P(=O)(O)O | Non-toxic
17 | CCCCCCCCCCNCC(O)(P(=O)(O)O)P(=O)(O)O | Non-toxic

Test system: Vero
Test: Cytotoxicity against african green monkey Vero cells at 10 uM
Format: cell-based
Settings: chlorocebus sabaeus

Row | SMILES | Activity
18 | CCCCCCCCNCC(O)(P(=O)(O)O)P(=O)(O)O | Toxic

Test system: Trypanosoma cruzi
Test: Antimicrobial activity against Trypanosoma cruzi CL amastigotes infected in african green monkey Vero cells at 10 uM measured on day 3 by fluorescence assay
Format: functional
Settings: 72 h
Summary of the method: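 Vero host cells, gamma-irradiated (2,000 Rads), seeded at 3.4×10^4/well in RPMI with 10% FBS and incubated overnight at 35 °C, 7% CO2. […] Compounds were added in RPMI, in quadruplicate, with no-parasite background and no-drug controls. Fluorescence was read at day 3 post-infection.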

Row | SMILES | inhibition at 10 µM
19 | CCCCCCCCNCC(O)(P(=O)(O)O)P(=O)(O)O | 46%
20 | CCCCCCCCCCNCC(O)(P(=O)(O)O)P(=O)(O)O | 42%

Test system: Trypanosoma cruzi
Test: Antimicrobial activity against Trypanosoma cruzi CL amastigotes infected in african green monkey Vero cells measured on day 3 by fluorescence assay
Format: functional
Settings: 72 h, read-out: ED50 (the source's name)
Summary of the method: as §1

Row | SMILES | pEC50
21 | CCCCCCCNCC(O)(P(=O)(O)O)P(=O)(O)O | < 4.70
22 | CCCCCNCC(O)(P(=O)(O)O)P(=O)(O)O | < 4.70
23 | CCCCCCNCC(O)(P(=O)(O)O)P(=O)(O)O | < 4.70
24 | O=C(Cn1ccnc1[N+](=O)[O-])NCc1ccccc1 [BENZNIDAZOLE] | 5.84

Test system: not listed separately
Test: […]
Parameters: species or system Trypanosoma cruzi
Settings: not given

Row | SMILES | pIC50
25 | CCCCCCCNCC(O)(P(=O)(O)O)P(=O)(O)O | < 5.00
26 | CCCCCNCC(O)(P(=O)(O)O)P(=O)(O)O | < 5.00
27 | CCCCCCNCC(O)(P(=O)(O)O)P(=O)(O)O | < 5.00
28 | CCCCCCCCNCC(O)(P(=O)(O)O)P(=O)(O)O | < 5.00
29 | CCCCCCCCCCNCC(O)(P(=O)(O)O)P(=O)(O)O | < 5.00

Test system: Trypanosoma cruzi
Test: Antimicrobial activity against Trypanosoma cruzi
Format: functional
Settings: read-out: ED50 (the source's name)

Row | pEC50 | SMILES
30 | 6.17 | CCCCCCCCCCCCNCC(P(=O)(O)O)P(=O)(O)O
31 | 5.56 | O=C(Cn1ccnc1[N+](=O)[O-])NCc1ccccc1 [BENZNIDAZOLE]

Test system: Trypanosoma cruzi
Test: Ratio of compound activity to WC-9 activity for Trypanosoma cruzi amastigotes
Format: functional
Settings: not given

Row | SMILES | Ratio
32 | CCCCCCNCC(P(=O)(O)O)P(=O)(O)O | 15

Target: T1, Farnesyl diphosphate synthase (Toxoplasma gondii, UniProt Q197X6)
T1 sequence (Q197X6 whole entry): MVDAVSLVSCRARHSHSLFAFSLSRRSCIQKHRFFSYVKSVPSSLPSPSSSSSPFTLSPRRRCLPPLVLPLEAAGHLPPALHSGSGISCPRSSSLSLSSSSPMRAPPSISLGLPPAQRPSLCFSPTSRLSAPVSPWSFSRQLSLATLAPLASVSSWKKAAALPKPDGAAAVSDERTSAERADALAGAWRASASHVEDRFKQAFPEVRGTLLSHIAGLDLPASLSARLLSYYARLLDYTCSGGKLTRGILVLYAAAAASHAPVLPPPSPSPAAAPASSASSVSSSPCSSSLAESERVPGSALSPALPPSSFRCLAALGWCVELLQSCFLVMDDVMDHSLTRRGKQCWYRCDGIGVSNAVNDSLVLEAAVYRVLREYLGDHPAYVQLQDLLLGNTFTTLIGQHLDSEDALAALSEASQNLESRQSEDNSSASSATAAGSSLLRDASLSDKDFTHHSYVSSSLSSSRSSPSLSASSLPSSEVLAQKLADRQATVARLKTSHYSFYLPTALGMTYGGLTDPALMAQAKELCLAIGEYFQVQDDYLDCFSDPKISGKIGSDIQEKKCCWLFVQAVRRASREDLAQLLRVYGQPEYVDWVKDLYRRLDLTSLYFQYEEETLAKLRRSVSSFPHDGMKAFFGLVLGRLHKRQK
Test: Inhibition of Toxoplasma gondii FPPS
Settings: not given

Row | SMILES | pIC50
33 | CCCCCCCCC(F)(P(=O)(O)O)P(=O)(O)O | 7.46
34 | CCCCCCCCCC(F)(P(=O)(O)O)P(=O)(O)O | 7.22
35 | CCCCCNCC(O)(P(=O)(O)O)P(=O)(O)O | 7.17
36 | CCCCCCNCC(O)(P(=O)(O)O)P(=O)(O)O | 7.29
37 | CCCCCCCCNCC(O)(P(=O)(O)O)P(=O)(O)O | 7.41
38 | CCCCCCCCCCNCC(O)(P(=O)(O)O)P(=O)(O)O | 6.90
